Measured values from ChEMBL document CHEMBL1157508, “Mollamides B and C, Cyclic hexapeptides from the indonesian tunicate Didemnum molle” (J Nat Prod, 2008).
Converted amounts (≈) assume the structure as drawn. The source made the active and inactive calls. No cut-off for these calls is given here. Numbered stars: 1 amine (or outer) side, 2 acyl side, 3 side chain; on linkers, the order of the positions; unused ones are H or OH. Square brackets hold non-standard residues; d marks the D form. Peptide text beside a SMILES is read from it. * marks the point of attachment. X1 = CC(C)[C@H](N[*:1])C1=N[C@H](C(=O)[*:2])CS1; Allyl(1,1-Me2) = C=CC(C)(C)*

Key:
Microglia = test: Antiinflammatory activity against rat neonatal microglia; assay type: functional
Pichia kudriavzevii = test: Antimicrobial activity against Candida krusei; assay type: functional, organism-based
Plasmodium falciparum [1] = test: Antimalarial activity against Plasmodium falciparum D6; assay type: functional, organism-based
Staphylococcus aureus = test: Antimicrobial activity against methicillin-resistant Staphylococcus aureus; assay type: functional, organism-based
Leishmania donovani = test: Antileishmanial activity against Leishmania donovani; assay type: functional, organism-based
[2] = biological target: T1, Prostaglandin G/H synthase 2 (Homo sapiens) (UniProt P35354); test: Inhibition of COX2 in cell based assay
T1 sequence (whole entry): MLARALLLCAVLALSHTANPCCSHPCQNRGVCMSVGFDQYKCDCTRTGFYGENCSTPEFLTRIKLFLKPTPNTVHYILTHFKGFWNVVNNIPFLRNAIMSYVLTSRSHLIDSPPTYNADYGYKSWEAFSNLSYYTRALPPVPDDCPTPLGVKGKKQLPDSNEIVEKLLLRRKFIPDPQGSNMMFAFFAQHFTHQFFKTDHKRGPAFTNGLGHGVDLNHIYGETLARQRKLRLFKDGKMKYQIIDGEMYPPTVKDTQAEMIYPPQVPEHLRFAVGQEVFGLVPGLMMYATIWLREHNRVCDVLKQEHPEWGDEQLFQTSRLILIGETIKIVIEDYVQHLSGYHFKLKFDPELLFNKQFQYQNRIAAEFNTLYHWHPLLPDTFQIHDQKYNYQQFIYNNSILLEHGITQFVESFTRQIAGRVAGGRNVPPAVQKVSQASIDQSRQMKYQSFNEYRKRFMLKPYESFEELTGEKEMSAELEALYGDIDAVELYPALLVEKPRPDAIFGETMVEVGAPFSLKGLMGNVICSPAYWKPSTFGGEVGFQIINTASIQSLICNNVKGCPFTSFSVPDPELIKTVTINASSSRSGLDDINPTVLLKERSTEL

[3] = system: Human immunodeficiency virus 1; test: Antiviral activity against HIV1 infected in human PBMC; assay type: functional, organism-based
Candida albicans = test: Antimicrobial activity against Candida albicans; assay type: functional, organism-based
[4] = system: Mycobacterium intracellulare; test: Antimicrobial activity against Mycobacterium intracellular; assay type: functional, organism-based
Plasmodium falciparum [5] = test: Antimalarial activity against Plasmodium falciparum W2; assay type: functional, organism-based
Cryptococcus neoformans = test: Antimicrobial activity against Cryptococcus neoformans; assay type: functional, organism-based
Nakaseomyces glabratus = test: Antimicrobial activity against Candida glabrata; assay type: functional, organism-based
[6] = Cytotoxicity against mouse Colon38 cells assessed as zone differential value; assay type: functional
How it was run: (§1)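 In vitro disk diffusion assay measuring differential cell killing across nine cell types: leukemias (murine L1210, human CCRF-CEM), solid tumors (murine colon 38, human HCT-116, H125, MCF-7, LNCaP), and murine and human normal hematopoietic progenitor cells (CFU-GM). The read-out is the zone differential between solid tumor, leukemia and normal cell colonies.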

HCT-116 = test: Cytotoxicity against human HCT116 cells assessed as zone differential value; assay type: functional; how it was run: as §1
[7] = Cytotoxicity against human H125 cells assessed as zone differential value; assay type: functional; how it was run: as §1
L1210 = test: Cytotoxicity against mouse L1210 cells assessed as zone differential value; assay type: functional; how it was run: as §1

SMILES	Activity (Microglia)	Activity (Pichia kudriavzevii)	IC50 (Plasmodium falciparum [1])	Activity (Staphylococcus aureus)	IC50 (Leishmania donovani)	IC90 (Leishmania donovani)	Activity [2]	EC50 [3]	Activity (Candida albicans)	Activity [4]	IC50 (Plasmodium falciparum [5])	Activity (Cryptococcus neoformans)	Activity (Nakaseomyces glabratus)	Activity [6]	Activity (HCT-116)	Activity [7]	Activity (L1210)
C=CC(C)(C)O[C@H](C)[C@@H]1NC(=O)[C@@H]2CCCN2C(=O)[C@H](Cc2ccccc2)NC(=O)[C@H](C(C)C)NC(=O)[C@@H]2CSC(=N2)[C@H](C(C)C)NC1=O [MOLLAMIDE B] (cyclo(FPT(Allyl(1,1-Me2))[X1]V))	inactive	inactive	2 mg/L (≈ 2.87 µM)	inactive	18 mg/L (≈ 25.8 µM)	35 mg/L (≈ 50.2 µM)	inactive	48.7 µM	inactive	inactive	2.1 mg/L (≈ 3.01 µM)	inactive	inactive	–	–	–	–
C=CC(C)(C)OC[C@@H]1NC(=O)CNC(=O)[C@@H]2CCCN2C(=O)[C@H]([C@H](C)CC)NC(=O)c2csc(n2)[C@H](CC(C)C)NC1=O [MOLLAMIDE C]	inactive	–	–	–	–	–	inactive	–	–	–	–	–	–	250	100	100	100
